According to ChEMBL document CHEMBL1125485, “Inhibitors of blood platelet cAMP phosphodiesterase. 2. Structure-activity relationships associated with 1,3-dihydro-2H-imidazo[4,5-b]quinolin-2-ones substituted with functionalized side chains” (J Med Chem, 1992):

Tests used:
Rattus norvegicus [1] = organism: Rattus norvegicus; assay: Oral efficacy in rats using the ex vivo aggregatory protocol; type: functional
Outline: (§1)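 Rats given compound orally, then ADP-induced platelet aggregation measured ex vivo.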

Phosphodiesterase 3 [2] = molecular target: T1, Phosphodiesterase 3 (Homo sapiens, UniProt Q14432+Q13370); assay: Inhibition of human platelet PDE by inhibiting cyclic Adenosine monophosphate (cAMP) hydrolysis
Oryctolagus cuniculus [3] = organism: Oryctolagus cuniculus; assay: Inhibition of platelet aggregation using collagen as activating agent in rabbit platelet rich plasma (PRP); type: functional
Outline: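 Rabbit platelet-rich plasma, aggregation triggered by ADP or collagen after 3 min preincubation of PRP with drug. Single or duplicate determinations, reference agent included.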

Rattus norvegicus [4] = assay: Percent inhibition of oral efficacy in rats using the ex vivo aggregatory protocol at 10 mg/kg; type: functional; outline: as §1
[5] = molecular target: cGMP-dependent 3',5'-cyclic phosphodiesterase (Homo sapiens, UniProt O00408); assay: Inhibition of human platelet PDE by inhibiting cyclic Guanosine monophosphate (cGMP) hydrolysis
Chain of cGMP-dependent 3',5'-cyclic phosphodiesterase (O00408 whole entry): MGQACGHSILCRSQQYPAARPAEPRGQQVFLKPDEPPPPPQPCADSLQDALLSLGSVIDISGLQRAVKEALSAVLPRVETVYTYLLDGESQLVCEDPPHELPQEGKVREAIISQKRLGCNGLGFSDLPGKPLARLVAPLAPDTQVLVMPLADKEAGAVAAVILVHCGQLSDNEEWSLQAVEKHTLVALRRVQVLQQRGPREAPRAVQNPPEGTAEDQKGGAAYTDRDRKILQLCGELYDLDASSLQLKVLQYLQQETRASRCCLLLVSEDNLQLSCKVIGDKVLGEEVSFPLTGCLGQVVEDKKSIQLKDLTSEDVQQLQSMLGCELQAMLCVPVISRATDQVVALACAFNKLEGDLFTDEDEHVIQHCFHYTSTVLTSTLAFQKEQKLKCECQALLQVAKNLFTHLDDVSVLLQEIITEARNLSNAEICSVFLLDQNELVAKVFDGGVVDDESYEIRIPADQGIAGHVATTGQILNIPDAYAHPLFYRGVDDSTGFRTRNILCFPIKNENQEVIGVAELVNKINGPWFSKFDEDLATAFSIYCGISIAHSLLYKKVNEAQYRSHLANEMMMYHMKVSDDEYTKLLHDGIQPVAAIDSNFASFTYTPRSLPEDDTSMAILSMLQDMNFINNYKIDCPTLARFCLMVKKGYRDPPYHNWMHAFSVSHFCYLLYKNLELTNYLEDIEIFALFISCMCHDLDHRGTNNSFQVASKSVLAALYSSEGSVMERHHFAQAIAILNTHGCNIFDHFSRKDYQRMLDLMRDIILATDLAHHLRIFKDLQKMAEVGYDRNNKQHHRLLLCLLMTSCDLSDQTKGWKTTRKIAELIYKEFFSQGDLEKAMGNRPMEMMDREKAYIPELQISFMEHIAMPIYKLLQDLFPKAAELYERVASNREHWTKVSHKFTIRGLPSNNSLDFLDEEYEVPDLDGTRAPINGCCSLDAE

[6] = Inhibition of human platelet c-AMP phosphodiesterase hydrolysis of cAMP
Oryctolagus cuniculus [7] = organism: Oryctolagus cuniculus; assay: Inhibition of ADP-induced platelet aggregation in rabbit platelet rich plasma (PRP); type: functional
Outline: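 Rabbit platelet-rich plasma, aggregation triggered by ADP or collagen after 3 min preincubation of PRP with drug. […] Single or duplicate determinations, reference agent included.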

Oryctolagus cuniculus [8] = assay: Inhibition of thrombus formation (mean thrombus area) in conscious rabbits at 10.0 mg/kg; type: functional; settings: values are per cent of control
Outline: (§2)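 Conscious rabbit ear biolaser model: ruby laser induces microvascular thrombi. Predose mean thrombus area from 10 vessels, then compound given orally as suspension in H2O/Tween 20 and 10 trials repeated 2 h later in the same rabbit; percent inhibition versus predose. At least three rabbits.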

Oryctolagus cuniculus [9] = assay: Inhibition of thrombus formation (mean thrombus area) in conscious rabbits at 3.0 mg/kg; type: functional; settings: values are per cent of control; outline: as §2
Canis familiaris [10] = assay: Inhibition of coronary artery occlusion (mean area under flow time curve) in anesthetized dog at 0.3 mg/kg; type: functional; settings: Canis lupus familiaris
Outline: (§3)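 Modified Folts-type coronary stenosis-occlusion model of large-vessel thrombosis; read-out mean area under flow-time curve (% seconds) compared with vehicle-treated animals, as percent inhibition of thrombus formation. Five animals.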

Oryctolagus cuniculus [11] = assay: Inhibition of thrombus formation (mean thrombus area) in conscious rabbits at 1.0 mg/kg; type: functional; settings: values are per cent of control; outline: as §2
Canis familiaris [12] = assay: Inhibition of coronary artery occlusion (mean area under flow time curve) in anesthetized dog at 0.1 mg/kg; type: functional; settings: Canis lupus familiaris; outline: as §3
Canis familiaris [13] = assay: Inhibition of coronary artery occlusion (mean area under flow time curve) in anesthetized dog at 0.03 mg/kg; type: functional; settings: Canis lupus familiaris; outline: as §3
Mustela putorius furo [14] = assay: Change in mean arterial blood pressure (MABP) in anesthetized ferrets by intraduodenal dose at 3 mg/kg; type: functional, Artery; settings: dose 10 mg/kg, in the assay text read “10 mg/kg” for “3 mg/kg”
Outline: (§4)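 Anesthetized ferrets dosed intraduodenally; heart rate, mean arterial blood pressure and right ventricular contractile force monitored as dose-dependent changes, reported as maximum change (%). Averages from at least three separate experiments.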

Mustela putorius furo [15] = assay: Change in right ventricular contractile force (RCVF) in anesthetized ferrets by intraduodenal dose at 0.3 mg/kg; type: functional; settings: Heart right ventricle, dose 3 mg/kg, in the assay text read “3 mg/kg” for “0.3 mg/kg”; outline: as §4
Mustela putorius furo [16] = assay: Change in right ventricular contractile force (RCVF) in anesthetized ferrets by intraduodenal dose at 10 mg/kg; settings: Heart right ventricle
Mustela putorius furo [17] = assay: Change in heart rate (HR)in anesthetized ferrets by intraduodenal dose at 0.3 mg/kg; type: functional; settings: dose 3 mg/kg, in the assay text read “3 mg/kg” for “0.3 mg/kg”; outline: as §4
Mustela putorius furo [18] = assay: Change in mean arterial blood pressure (MABP) in anesthetized ferrets by intraduodenal dose at 0.3 mg/kg; type: functional, Artery; settings: dose 3 mg/kg, in the assay text read “3 mg/kg” for “0.3 mg/kg”; outline: as §4
Oryctolagus cuniculus [19] = assay: Inhibition of thrombus formation (mean thrombus area) in conscious rabbits at 0.3 mg/kg; type: functional; settings: values are per cent of control; outline: as §2
Mustela putorius furo [20] = assay: Change in heart rate (HR)in anesthetized ferrets by intraduodenal dose at 10 mg/kg
Phosphodiesterase 3 [21] = molecular target: T1, Phosphodiesterase 3; assay: Inhibition of human platelet PDE cAMP hydrolysis
Canis familiaris [22] = assay: Inhibition of coronary artery occlusion (mean area under flow time curve) in anesthetized dog at 0.01 mg/kg; type: functional; settings: Canis lupus familiaris; outline: as §3

IC50 (Phosphodiesterase 3 [2]) [µM] | EC50 (Oryctolagus cuniculus [3]) [nM] | IC50 [5] [µM] | SMILES | ED50 (Rattus norvegicus [1]) [mg/kg] | further results
0.006 | 33 | 20 | OCCCCOc1ccc2[nH]c3nc(O)nc-3cc2c1 | > 10 | inhibition in vivo at 10 mg/kg (Rattus norvegicus [4]): 47%
0.6 | > 106000 | 10 | Cn1c(O)nc2nc3ccc(OCCCC(=O)O)cc3cc21 | > 10 | –
0.0004 | 2 | 5 | CN(C(=O)CCCCOc1ccc2nc3[nH]c(=O)[nH]c3cc2c1)C1CCCCCC1 | – | –
0.02 | 4 | > 100 | OCCOc1ccc2[nH]c3nc(O)nc-3cc2c1 | < 10 | –
0.08 | > 100000 | 10 | Cn1c(O)nc2nc3ccc(OCCCCC(=O)O)cc3cc21 | – | –
0.3 | 21 | – | CC(C)OC(=O)CCCOc1ccc2[nH]c3nc(O)nc-3cc2c1 | > 10 | inhibition in vivo at 10 mg/kg (Rattus norvegicus [4]): 24%
0.0005 | 2 | 5.5 | COC(=O)CN(C(=O)CCCOc1ccc2[nH]c3nc(O)nc-3cc2c1)C1CCCCC1 | 3 | –
0.1 | 130 | – | CN(C(=O)CCCOc1ccc2nc3c(cc2c1)nc(O)n3C)C1CCCCC1 | < 10 | inhibition in vivo at 10 mg/kg (Rattus norvegicus [4]): 68%
0.001 | 50 | 100 | O=C(CCCOc1ccc2[nH]c3nc(O)nc-3cc2c1)NC12C[C@H]3C[C@@H](C1)C[C@@H](C2)C3 | 4 | –
0.1 | 10 | 7 | CN(C(=O)CCCOc1ccc2nc3nc(O)n(C)c3cc2c1)C1CCCCCC1 | 10 | –
0.008 | 2520 | > 100 | NC(=O)CCCOc1ccc2[nH]c3nc(O)nc-3cc2c1 | – | –
– | 670 | – | COC(=O)/C=C/C=C/c1ccc2[nH]c3nc(O)nc-3cc2c1 | 10 | IC50 [6]: 90 nM
0.07 | 760 | 50 | O=C(O)COc1ccc2[nH]c3nc(O)nc-3cc2c1 | < 10 | inhibition in vivo at 10 mg/kg (Rattus norvegicus [4]): 61%
0.04 | 950 | – | CN(C)C(=O)CCCOc1ccc2[nH]c3nc(O)nc-3cc2c1 | > 10 | EC50 (Oryctolagus cuniculus [7]): 4.77 µM
1 | 100 | – | Cn1c(O)nc2cc3cc(OCCCC(=O)O)ccc3nc21 | < 10 | inhibition in vivo at 10 mg/kg (Rattus norvegicus [4]): 59%
0.002 | 0.2 | 5 | CN(C(=O)CCCCOc1ccc2[nH]c3nc(O)nc-3cc2c1)C1CCCCC1 | – | –
0.002 | 50 | > 100 | O=c1[nH]c2cc3cc(OCCCS(=O)(=O)c4ccccc4)ccc3nc2[nH]1 | – | –
5 | – | 100 | COC(=O)CCCCOc1ccc2nc3nc(O)n(C)c3cc2c1 | – | –
0.02 | 21000 | 10 | O=C(O)CCCCc1ccc2[nH]c3nc(O)nc-3cc2c1 | – | –
– | – | – | O=C1CN2Cc3c(ccc(Cl)c3Cl)N=C2N1 [ANAGRELIDE] | – | response, % of control at 10 mg/kg (Oryctolagus cuniculus [8]): 49%; response, % of control at 3 mg/kg (Oryctolagus cuniculus [9]): 68%; inhibition in vivo at 0.3 mg/kg (Canis familiaris [10]): 117%; response, % of control at 1 mg/kg (Oryctolagus cuniculus [11]): 98%; inhibition in vivo at 0.1 mg/kg (Canis familiaris [12]): 106%; inhibition in vivo at 0.03 mg/kg (Canis familiaris [13]): 72%
0.001 | – | > 100 | O=c1[nH]c2cc3cc(OCCCCS(=O)(=O)c4ccccc4)ccc3nc2[nH]1 | – | MABP (Mustela putorius furo [14]): -11%; RVCF (Mustela putorius furo [15]): 16%; RVCF (Mustela putorius furo [16]): 39%; response, % of control at 3 mg/kg (Oryctolagus cuniculus [9]): 62%; HR (Mustela putorius furo [17]): 13%; MABP (Mustela putorius furo [18]): -9%; response, % of control at 0.3 mg/kg (Oryctolagus cuniculus [19]): 137%; HR (Mustela putorius furo [20]): 31%; response, % of control at 1 mg/kg (Oryctolagus cuniculus [11]): 74%; inhibition in vivo at 0.03 mg/kg (Canis familiaris [13]): 115%

IC50 (Phosphodiesterase 3 [2]) [µM] | EC50 (Oryctolagus cuniculus [3]) [nM] | IC50 [5] [µM] | SMILES | ED50 (Rattus norvegicus [1]) [mg/kg] | further results
0.9 | 270 | – | COC(=O)CCCCc1ccc2[nH]c3nc(O)nc-3cc2c1 | > 10 | inhibition in vivo at 10 mg/kg (Rattus norvegicus [4]): 29%
0.2 | 40 | 8 | CN(C(=O)CCCOc1ccc2nc3nc(O)n(C)c3cc2c1)C1CCCCC1 | – | –
0.003 | 6 | 7 | CN(C(=O)CCCCCOc1ccc2nc3[nH]c(=O)[nH]c3cc2c1)C1CCCCC1 | – | –
– | 20 | > 100 | Cn1c(O)nc2nc3ccc(OCCCC(=O)NC4CCCCC4)cc3cc21 | – | IC50 (Phosphodiesterase 3 [21]): 0.7 µM
0.06 | 27 | > 100 | COC(=O)CCCCCOc1ccc2nc3[nH]c(=O)[nH]c3cc2c1 | – | –
0.002 | 9 | 3 | CCOC(=O)CN(C(=O)CCCOc1ccc2[nH]c3nc(O)nc-3cc2c1)C1CCCCC1 | – | –
0.005 | 90 | 100 | CCOC(=O)C1CCN(C(=O)CCCOc2ccc3[nH]c4nc(O)nc-4cc3c2)CC1 | 9.6 | –
0.004 | 950 | 7 | O=C(O)CCCCCOc1ccc2[nH]c3nc(O)nc-3cc2c1 | – | –
0.01 | 8 | – | O=C(CCCOc1ccc2[nH]c3nc(O)nc-3cc2c1)NC1CCCCCC1 | 5.4 | –
0.5 | – | 60 | CN(C(=O)CCCCOc1ccc2nc3nc(O)n(C)c3cc2c1)C1CCCCC1 | 10 | –
0.004 | 45 | > 100 | Oc1nc2cc3cc(OCCCCc4nnnn4C4CCCCC4)ccc3[nH]c-2n1 | – | inhibition in vivo at 10 mg/kg (Rattus norvegicus [4]): 44%
0.009 | 150 | 50 | OCCCOc1ccc2[nH]c3nc(O)nc-3cc2c1 | – | –
0.002 | 2 | 6 | CN(C(=O)CCCOc1ccc2nc3[nH]c(=O)[nH]c3cc2c1)C1CCCCC1 | 2.9 | response, % of control at 0.3 mg/kg (Oryctolagus cuniculus [19]): 97%; inhibition in vivo at 0.3 mg/kg (Canis familiaris [10]): > 120%; response, % of control at 1 mg/kg (Oryctolagus cuniculus [11]): 65%; inhibition in vivo at 0.03 mg/kg (Canis familiaris [13]): 115%
0.007 | 830 | – | CNC(=O)CCCOc1ccc2[nH]c3nc(O)nc-3cc2c1 | < 10 | inhibition in vivo at 10 mg/kg (Rattus norvegicus [4]): 57%
0.6 | – | 10 | CN(C(=O)CCCCOc1ccc2nc3nc(O)n(C)c3cc2c1)C1CCCCCC1 | > 10 | inhibition in vivo at 10 mg/kg (Rattus norvegicus [4]): 43%
0.1 | 220 | – | OCCCCCc1ccc2[nH]c3nc(O)nc-3cc2c1 | > 10 | inhibition in vivo at 10 mg/kg (Rattus norvegicus [4]): 26%
0.02 | – | > 100 | O=C(CCCOc1ccc2[nH]c3nc(O)nc-3cc2c1)N1CCCCC1 | < 10 | inhibition in vivo at 10 mg/kg (Rattus norvegicus [4]): 57%
0.4 | 20 | > 100 | COC(=O)CCCOc1ccc2nc3[nH]c(=O)[nH]c3cc2c1 | – | response, % of control at 3 mg/kg (Oryctolagus cuniculus [9]): 78%; inhibition in vivo at 0.01 mg/kg (Canis familiaris [22]): 78%; response, % of control at 0.3 mg/kg (Oryctolagus cuniculus [19]): 145%; response, % of control at 1 mg/kg (Oryctolagus cuniculus [11]): 74%; inhibition in vivo at 0.1 mg/kg (Canis familiaris [12]): 120%; inhibition in vivo at 0.03 mg/kg (Canis familiaris [13]): 109%
– | 7 | > 100 | O=C(CCCOc1ccc2nc3[nH]c(=O)[nH]c3cc2c1)NC1CCCCC1 | – | inhibition in vivo at 10 mg/kg (Rattus norvegicus [4]): 31%
– | 280 | – | CCOC(=O)/C=C/c1ccc2[nH]c3nc(O)nc-3cc2c1 | – | IC50 [6]: 1000 nM
– | – | 30 | O=C(O)CCCOc1ccc2[nH]c3nc(O)nc-3cc2c1 | – | response, % of control at 3 mg/kg (Oryctolagus cuniculus [9]): 65%; inhibition in vivo at 0.01 mg/kg (Canis familiaris [22]): 89%; response, % of control at 0.3 mg/kg (Oryctolagus cuniculus [19]): 144%; response, % of control at 1 mg/kg (Oryctolagus cuniculus [11]): 70%; inhibition in vivo at 0.1 mg/kg (Canis familiaris [12]): 111%; inhibition in vivo at 0.03 mg/kg (Canis familiaris [13]): 115%
